Reference: ChEMBL document CHEMBL1151307, “Effects of tannins from Geum japonicum on the catalytic activity of thrombin and factor Xa of blood coagulation cascade” (J Nat Prod, 1998)
Activity calls are given as the source filed them.

Tests used:
[1] = system: Plasma; experiment: Anticoagulant activity in rabbit plasma assessed as thrombin time at 2 mM after 2 mins; type: functional, Oryctolagus cuniculus
Outline: (§1)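 Rabbit plasma, 0.05 M Tris buffer and compound in Tris were preincubated for 2 min at 37 °C. Clotting was started with bovine thrombin (3-4 NIH units/mL) and timed on a fibrometer. Clotting time is in seconds, mean ± SD (n = 3-5), with Student's t-test against control. Clotting beyond 300 s was scored as no clotting.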

[2] = system: Plasma; experiment: Anticoagulant activity in rabbit plasma assessed as activated partial thromboplastin time at 2 mM after 2 mins; type: functional, Oryctolagus cuniculus
Outline: (§2)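 Rabbit plasma with test compound in 0.05 M Tris buffer was incubated with APTT reagent for 2 min at 37 °C. Clotting was started with 25 mM CaCl2 and timed on a fibrometer. Clotting time is in seconds, mean ± SD (n = 3-5), compared with control by Student's t-test. Clotting beyond 300 s was scored as no clotting.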

[3] = target: T1, Prothrombin (Bos taurus, UniProt P00735); experiment: Inhibition of bovine thrombin-catalyzed hydrolysis of S-2238
Outline: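 Bovine plasma thrombin (0.19 NIH units/mL solution) in 0.05 M Tris with 0.1 M NaCl (pH 7.5) was preincubated with compound for 2 min at 37 °C. S-2238 was added as a 0.66 mM solution to start the reaction. p-Nitroaniline release was followed at 405 nm over 5 min and expressed as % inhibition. IC50 is the concentration that inhibits 50% of initial activity. Mean of three experiments.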

[4] = system: Plasma; experiment: Anticoagulant activity in rabbit plasma assessed as prothrombin time at 2 mM after 2 mins; type: functional, Oryctolagus cuniculus
Outline: (§3)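 Rabbit plasma was preincubated 2 min at 37 °C with compound dissolved in 0.05 M Tris buffer plus Tris/0.1 M NaCl, pH 7.5. Clotting was triggered with thromboplastin-calcium reagent and read on a fibrometer. Clotting time is in seconds, mean ± SD (n = 3-5), with Student's t-test against control. A cut-off of >300 s was scored as no clotting.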

[5] = target: Prothrombin (Bos taurus) (UniProt P00735); experiment: Inhibition of bovine thrombin at 200 uM by Lineweaver-Burke plot analysis
Outline: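 Bovine plasma thrombin at a fixed 0.19 NIH units/mL was tested in 0.05 M Tris with 0.1 M NaCl (pH 7.5) at 37 °C, with S-2238 at 0.6 to 1.7 mM. Compound and enzyme were preincubated for under 2 min before substrate was added. Initial rates were plotted as Lineweaver-Burk plots and fitted by linear regression to give the inhibition type and Ki. Mean of three.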

[6] = target: T1, Prothrombin; experiment: Inhibition of bovine thrombin-catalyzed hydrolysis of fibrinogen
Outline: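 Compound at various concentrations was preincubated with thrombin (0.05 NIH units/mL solution) for 3 min at 37 °C. The reaction was started with fibrinogen (2 mg/mL solution). Clot turbidity was read at 405 nm for 5 min and velocities were taken as mOD/min. IC50 is the concentration that inhibits 50% of initial activity. Mean of three experiments.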

[7] = system: Plasma; experiment: Anticoagulant activity in rabbit plasma assessed as activated partial thromboplastin time at 0.1 mM after 2 mins; type: functional, Oryctolagus cuniculus; settings: in the assay text read “1 mM” for “0.1 mM”; outline: as §2
[8] = target: T1, Prothrombin; experiment: Inhibition of bovine thrombin by Lineweaver-Burke plot analysis
Outline: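 Bovine plasma thrombin (0.19 NIH units/mL) was run in 0.05 M Tris/0.1 M NaCl, pH 7.5, at 37 °C. It was preincubated with compound for under 2 min, and the reaction was started with S-2238 at 0.6-1.7 mM. Initial rates were taken as p-nitroaniline release at 405 nm. Inhibition type and Ki came from linear-regression Lineweaver-Burk plots.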

[9] = system: Plasma; experiment: Anticoagulant activity in rabbit plasma assessed as prothrombin time at 0.5 mM after 2 mins; type: functional, Oryctolagus cuniculus; outline: as §3
[10] = target: T2, Coagulation factor X (Homo sapiens, UniProt P00742); experiment: Inhibition of human factor 10a-catalyzed hydrolysis of S-2222
Outline: (§4)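 Compound and 0.20 mM S-2222 were mixed in 0.05 M Tris/0.1 M NaCl, pH 8.3. Reaction was started with factor Xa (50 ng/mL) and 4-nitroanilide release was read at 405 nm over 5 min at 37 °C. IC50 is the concentration giving 50% inhibition of initial activity, mean ± SD of three experiments. Ki was determined with S-2222 at 0.04-0.20 mM.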

[11] = system: Plasma; experiment: Anticoagulant activity in rabbit plasma assessed as thrombin time at 0.1 mM after 2 mins; type: functional, Oryctolagus cuniculus; settings: in the assay text read “1 mM” for “0.1 mM”; outline: as §1
[12] = system: Plasma; experiment: Anticoagulant activity in rabbit plasma assessed as thrombin time at 0.5 mM after 2 mins; type: functional, Oryctolagus cuniculus; outline: as §1
[13] = system: Plasma; experiment: Anticoagulant activity in rabbit plasma assessed as prothrombin time at 0.1 mM after 2 mins; type: functional, Oryctolagus cuniculus; settings: in the assay text read “1 mM” for “0.1 mM”; outline: as §3
[14] = system: Plasma; experiment: Anticoagulant activity in rabbit plasma assessed as activated partial thromboplastin time at 0.5 mM after 2 mins; type: functional, Oryctolagus cuniculus; outline: as §2
[15] = target: T2, Coagulation factor X; experiment: Inhibition of human factor 10a; outline: as §4
[16] = target: Prothrombin (Bos taurus) (UniProt P00735); experiment: Inhibition of bovine thrombin upto 100 uM
Outline: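 Bovine plasma thrombin (0.19 NIH units/mL) in Tris/0.1 M NaCl, pH 7.5, was preincubated 2 min at 37 °C with compound in 0.1% DMSO, which also served as vehicle control. Reaction was started with S-2238 (0.66 mM, as added) and read as the rise in A405 over 5 min. Results are percent inhibition of thrombin activity.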

[17] = system: Plasma; experiment: Anticoagulant activity in rabbit plasma assessed as prothrombin time at 0.75 mM after 2 mins; type: functional, Oryctolagus cuniculus; outline: as §3
[18] = system: Plasma; experiment: Anticoagulant activity in rabbit plasma assessed as thrombin time at 0.75 mM after 2 mins; type: functional, Oryctolagus cuniculus; outline: as §1
[19] = Toxicity in po dosed mouse; type: organism-based; settings: in vivo
[20] = Toxicity in po dosed rat; type: organism-based; settings: in vivo
[21] = system: Plasma; experiment: Anticoagulant activity in rabbit plasma assessed as thrombin time at 0.25 mM after 2 mins; type: functional, Oryctolagus cuniculus
Outline: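 TT: rabbit plasma, 0.05 M Tris and compound in Tris preincubated 2 min, then bovine thrombin (3-4 NIH units/mL) added. Clotting was timed on a fibrometer at 37 °C. Values are the mean of three determinations (mean ± SD, n = 3-5), with >300 s taken as no clotting.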

[22] = system: Plasma; experiment: Anticoagulant activity in rabbit plasma assessed as prothrombin time at 0.25 mM after 2 mins; type: functional, Oryctolagus cuniculus
Outline: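 PT: 0.05 M Tris/0.1 M NaCl (pH 7.5), compound in Tris and rabbit plasma incubated 2 min at 37 °C. Clotting started with thromboplastin-calcium reagent and timed on a fibrometer. Values are the mean of three determinations (mean ± SD, n = 3-5). Clotting >300 s was taken as no clotting.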

[23] = system: Plasma; experiment: Anticoagulant activity in rabbit plasma assessed as activated partial thromboplastin time at 0.75 mM after 2 mins; type: functional, Oryctolagus cuniculus; outline: as §2
[24] = system: Plasma; experiment: Anticoagulant activity in rabbit plasma assessed as activated partial thromboplastin time at 0.25 mM after 2 mins; type: functional, Oryctolagus cuniculus
Outline: (§5)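 APTT: rabbit plasma with compound (dissolved in 0.05 M Tris buffer) and APTT reagent preincubated 2 min, then clotting started with 25 mM CaCl2. Clotting time was read on a fibrometer at 37 °C. Values are the mean of three separate determinations (mean ± SD, n = 3-5), with clotting >300 s recorded as no clotting.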

[25] = system: Plasma; experiment: Anticoagulant activity in rabbit plasma assessed as activated partial thromboplastin time at 0.47 mM after 2 mins; type: functional, Oryctolagus cuniculus; outline: as §5
[26] = system: Plasma; experiment: Anticoagulant activity in rabbit plasma assessed as prothrombin time at 0.45 mM after 2 mins; type: functional, Oryctolagus cuniculus
Outline: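 Rabbit plasma incubated 2 min at 37 °C with compound in 0.05 M Tris buffer plus 0.05 M Tris/0.1 M NaCl (pH 7.5); clotting started with thromboplastin-calcium reagent and timed on a fibrometer at 37 °C; clotting time in seconds, cut-off >300 s; average of three separate determinations (mean ± SD, n = 3-5).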

T2 sequence (P00742 41-179 limits assumed): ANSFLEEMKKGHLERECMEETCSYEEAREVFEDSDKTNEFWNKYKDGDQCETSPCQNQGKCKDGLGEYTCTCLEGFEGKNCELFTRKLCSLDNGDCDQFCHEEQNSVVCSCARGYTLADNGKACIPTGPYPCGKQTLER
T2 sequence (P00742 235-488 limits assumed): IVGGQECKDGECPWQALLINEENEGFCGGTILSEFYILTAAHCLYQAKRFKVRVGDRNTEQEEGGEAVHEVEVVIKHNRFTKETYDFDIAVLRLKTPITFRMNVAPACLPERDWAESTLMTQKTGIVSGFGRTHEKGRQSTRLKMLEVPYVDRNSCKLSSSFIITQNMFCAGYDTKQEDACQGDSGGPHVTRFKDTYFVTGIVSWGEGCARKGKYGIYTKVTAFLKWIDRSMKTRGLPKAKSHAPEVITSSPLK

SMILES | IC50 [3] | IC50 [6] | APTT [7] | Ki [8] | PT [9] | IC50 [10] | TT [11] | TT [12] | PT [13] | APTT [14] | Ki [15] | Activity [16] | also measured
O=C1O[C@H]2[C@H](O)[C@@H](CO)OC(O)[C@@H]2OC(=O)c2cc(O)c(O)c(O)c2-c2c1cc(O)c(O)c2O (stereo not given in full) | > 200000 nM | > 200000 nM |  |  |  |  |  |  |  |  |  |  | TT [1]: 9.43 s; APTT [2]: 39.9 s; PT [4]: 10 s; Activity [5]: inactive
O=C(OC[C@H]1OC(O)[C@H](OC(=O)c2cc(O)c(O)c(O)c2)[C@@H](O)[C@@H]1O)c1cc(O)c(O)c(O)c1 (stereo not given in full) | > 200000 nM | > 200000 nM |  |  |  |  |  |  |  |  |  |  | TT [1]: 10.7 s; APTT [2]: 40.8 s; PT [4]: 11.1 s; Activity [5]: inactive
O=C1OC[C@@H](O)[C@H]([C@@H]2OC(=O)c3cc(O)c(O)c(O)c3-c3c(O)c(O)c(O)c4c3C(=O)O[C@H]2[C@H]4O)OC(=O)c2cc(O)c(O)c(O)c2-c2c1cc(O)c(O)c2O | 190 nM | 26 nM | >300 s | 830 nM | 13.9 s | 280 nM | >300 s | 16.2 s | >300 s | 31.6 s | 690 nM |  | 
COc1cc(C(=O)OC[C@H]2O[C@@H](OC(=O)c3cc(OC)c(OC)c(OC)c3)[C@H](OC(=O)c3cc(OC)c(OC)c(OC)c3)[C@@H](OC(=O)c3cc(OC)c(OC)c(OC)c3)[C@@H]2OC(=O)c2cc(OC)c(OC)c(OC)c2)cc(OC)c1OC |  |  |  |  |  |  |  |  |  |  |  | inactive | 
COc1cc2c(c(OC)c1OC)-c1c(cc(OC)c(OC)c1OC)C(=O)O[C@H]1[C@@H]3OC(=O)c4cc(OC)c(OC)c(OC)c4-c4c(cc(OC)c(OC)c4OC)C(=O)O[C@H]3C(OC)O[C@@H]1COC2=O (stereo not given in full) |  |  |  |  |  |  |  |  |  |  |  | inactive | 
O=C(OC[C@H]1O[C@@H](OC(=O)c2ccccc2)[C@H](OC(=O)c2ccccc2)[C@@H](OC(=O)c2ccccc2)[C@@H]1OC(=O)c1ccccc1)c1ccccc1 |  |  |  |  |  |  |  |  |  |  |  | inactive | 
O=C1OC[C@@H](O)[C@H]([C@@H]2OC(=O)c3cc(O)c(O)c(O)c3-c3c(O)c(O)c(O)c4c3C(=O)O[C@H]2[C@@H]4O)OC(=O)c2cc(O)c(O)c(O)c2-c2c1cc(O)c(O)c2O [CASUARIIN] | 280 nM | 59 nM | >300 s | 980 nM | 13.6 s | 720 nM | >300 s | 12.3 s | >300 s | 72.3 s | 450 nM |  | 
O=C1OC[C@H]2OC(O)[C@@H]3OC(=O)c4cc(O)c(O)c(O)c4-c4c(cc(O)c(O)c4O)C(=O)O[C@H]3[C@@H]2OC(=O)c2cc(O)c(O)c(O)c2-c2c1cc(O)c(O)c2O (stereo not given in full) [PEDUNCULAGIN] | 180 nM | 150 nM | >300 s | 42 nM | 13.5 s | 560 nM | >300 s | 22.7 s | >300 s | 43.7 s | 990 nM |  | PT [17]: 15.2 s; TT [18]: 33.5 s; LD50 [19]: > 100 mg/kg; LD50 [20]: > 100 mg/kg; TT [21]: 12.6 s; PT [22]: 10.2 s; APTT [23]: 60.2 s; APTT [24]: 35.3 s
O=C(OC[C@H]1O[C@@H](OC(=O)c2cc(O)c(O)c(O)c2)[C@H](OC(=O)c2cc(O)c(O)c(O)c2)[C@@H](OC(=O)c2cc(O)c(O)c(O)c2)[C@@H]1OC(=O)c1cc(O)c(O)c(O)c1)c1cc(O)c(O)c(O)c1 [PENTAGALLOYL GLUCOSE] | 110 nM | 50 nM |  | 3900 nM | > 300 s | 170 nM |  | > 300 s |  | > 300 s | 570 nM |  | APTT [25]: >300 s; TT [21]: >300 s; PT [22]: 13.9 s; PT [26]: >300 s; APTT [24]: 50.6 s
O=C(OC1O[C@@H]2COC(=O)c3cc(O)c(O)c(O)c3-c3c(cc(O)c(O)c3O)C(=O)O[C@H]2[C@H](OC(=O)c2cc(O)c(O)c(O)c2)[C@H]1OC(=O)c1cc(O)c(O)c(O)c1)c1cc(O)c(O)c(O)c1 (stereo not given in full) [TELLIMAGRANDIN II] | 70 nM | 14 nM | >300 s | 420 nM | 11.9 s | 210 nM | >300 s | 18.7 s | >300 s | 45.7 s | 440 nM |  | 
